Columns and labels:
[1] = biological target: Sodium-dependent noradrenaline transporter (Homo sapiens, UniProt P23975); experiment: Inhibition of [3H]norepinephrine reuptake at human NET expressed in MDCK cells by scintillation counting; assay type: cell-based
[2] = biological target: Sodium-dependent dopamine transporter (Homo sapiens, UniProt Q01959); experiment: Inhibition of [3H]dopamine reuptake at human DAT expressed in CHOK1 cells by scintillation counting; assay type: cell-based, CHO-K1
Cytochrome P450 2D6 = Cytochrome P450 2D6 (Homo sapiens, UniProt P10635); experiment: Inhibition of CYP2D6; assay type: ADME
Chain of Cytochrome P450 2D6 (P10635 whole entry): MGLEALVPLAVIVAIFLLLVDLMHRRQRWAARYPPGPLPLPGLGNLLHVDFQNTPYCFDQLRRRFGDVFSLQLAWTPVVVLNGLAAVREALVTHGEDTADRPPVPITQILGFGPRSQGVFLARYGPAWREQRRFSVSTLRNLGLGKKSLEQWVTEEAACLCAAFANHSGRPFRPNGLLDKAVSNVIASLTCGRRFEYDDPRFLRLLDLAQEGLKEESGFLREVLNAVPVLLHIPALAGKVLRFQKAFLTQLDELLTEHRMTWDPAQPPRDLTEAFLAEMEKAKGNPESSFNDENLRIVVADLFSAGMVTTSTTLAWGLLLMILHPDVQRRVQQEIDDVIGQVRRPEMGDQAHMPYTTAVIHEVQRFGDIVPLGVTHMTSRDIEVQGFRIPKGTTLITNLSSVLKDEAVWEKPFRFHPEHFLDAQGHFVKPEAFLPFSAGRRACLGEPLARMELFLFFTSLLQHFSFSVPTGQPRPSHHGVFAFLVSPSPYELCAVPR
How it was run: (§1)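 Microsomal stability and CYP inhibition were run by a contract laboratory under its standard protocols. Stability was measured in human and mouse liver microsomes and reported as t1/2 in min. Midazolam was the reference substrate for CYP3A4.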

Cytochrome P450 3A4 = Cytochrome P450 3A4 (Homo sapiens, UniProt P08684); experiment: Inhibition of CYP3A4; assay type: ADME; how it was run: as §1
Chain of Cytochrome P450 3A4 (P08684 whole entry): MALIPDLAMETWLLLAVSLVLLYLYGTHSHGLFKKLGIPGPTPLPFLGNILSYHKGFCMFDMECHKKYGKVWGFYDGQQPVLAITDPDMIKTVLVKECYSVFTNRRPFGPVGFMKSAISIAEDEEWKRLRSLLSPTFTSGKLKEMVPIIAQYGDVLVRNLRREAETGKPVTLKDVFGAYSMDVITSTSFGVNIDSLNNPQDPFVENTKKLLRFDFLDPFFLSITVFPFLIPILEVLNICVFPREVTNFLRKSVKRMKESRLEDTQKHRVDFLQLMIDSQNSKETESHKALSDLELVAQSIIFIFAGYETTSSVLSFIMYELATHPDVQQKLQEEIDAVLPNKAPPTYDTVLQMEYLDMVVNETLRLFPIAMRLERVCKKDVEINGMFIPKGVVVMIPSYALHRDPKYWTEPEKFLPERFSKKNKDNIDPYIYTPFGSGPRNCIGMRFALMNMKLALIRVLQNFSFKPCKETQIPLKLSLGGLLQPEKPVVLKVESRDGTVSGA

Cytochrome P450 2C9 = Cytochrome P450 2C9 (Homo sapiens, UniProt P11712); experiment: Inhibition of CYP2C9; assay type: ADME; how it was run: as §1
Chain of Cytochrome P450 2C9 (P11712 whole entry): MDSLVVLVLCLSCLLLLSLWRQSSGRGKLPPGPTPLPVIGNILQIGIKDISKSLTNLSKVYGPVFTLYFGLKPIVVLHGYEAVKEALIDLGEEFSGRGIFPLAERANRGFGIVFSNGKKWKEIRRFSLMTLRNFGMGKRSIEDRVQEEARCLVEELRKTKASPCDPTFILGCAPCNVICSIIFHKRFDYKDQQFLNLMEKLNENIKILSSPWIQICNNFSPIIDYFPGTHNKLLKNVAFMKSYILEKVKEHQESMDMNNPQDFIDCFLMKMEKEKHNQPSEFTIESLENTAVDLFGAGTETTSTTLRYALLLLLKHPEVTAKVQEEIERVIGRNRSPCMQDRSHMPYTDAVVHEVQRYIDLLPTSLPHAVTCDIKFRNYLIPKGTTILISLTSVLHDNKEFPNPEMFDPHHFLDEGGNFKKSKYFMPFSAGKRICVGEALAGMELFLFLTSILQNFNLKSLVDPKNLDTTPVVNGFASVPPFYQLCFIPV

Cytochrome P450 2C19 = Cytochrome P450 2C19 (Homo sapiens, UniProt P33261); experiment: Inhibition of CYP2C19; assay type: ADME
Chain of Cytochrome P450 2C19 (P33261 whole entry): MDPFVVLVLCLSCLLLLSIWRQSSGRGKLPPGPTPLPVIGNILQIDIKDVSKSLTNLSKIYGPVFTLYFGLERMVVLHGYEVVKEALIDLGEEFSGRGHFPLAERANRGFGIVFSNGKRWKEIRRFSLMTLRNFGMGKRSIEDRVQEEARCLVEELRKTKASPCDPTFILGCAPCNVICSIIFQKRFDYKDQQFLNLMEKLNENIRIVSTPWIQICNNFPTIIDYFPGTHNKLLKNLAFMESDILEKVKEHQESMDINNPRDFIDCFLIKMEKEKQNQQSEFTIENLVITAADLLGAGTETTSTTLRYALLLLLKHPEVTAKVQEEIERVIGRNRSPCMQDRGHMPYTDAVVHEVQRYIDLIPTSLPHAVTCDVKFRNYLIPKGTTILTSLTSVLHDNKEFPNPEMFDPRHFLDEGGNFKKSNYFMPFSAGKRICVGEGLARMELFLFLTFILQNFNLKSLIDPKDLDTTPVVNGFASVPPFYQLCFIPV

[3] = Half life in human liver microsome; assay type: ADME; details: liver microsomes; how it was run: as §1
[4] = Half life in mouse liver microsome; assay type: ADME; details: liver microsomes; how it was run: as §1
[5] = Drug level in mouse plasma at 3 mg/kg, po after 120 mins; assay type: ADME, organism-based; set-up: dose 3 mg/kg, route oral; details: read-out: Drug uptake
How it was run: (§2)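 Male mice given the HCl salt orally at 3, 10 or 30 mg/kg. Plasma and whole brain were sampled from the tail suspension test animals after the 120 min pretreatment. Levels reported as ng/mL for plasma and ng/g for brain.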

Brain = experiment: fCmax in mouse brain at 3 to 30 mg/kg, po after 120 mins; assay type: ADME, organism-based; set-up: dose 3-30 mg/kg, route oral; details: in vivo, 2 h
How it was run: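 Brain free level estimated from measured brain concentration in the tail suspension test animals, corrected by mouse plasma protein binding.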

[6] = Drug level in mouse whole brain at 30 mg/kg, po after 120 mins; assay type: ADME, organism-based; set-up: dose 30 mg/kg, route oral; details: in vivo, 2 h; how it was run: as §2
[7] = Plasma protein binding in mouse at 3 to 30 mg/kg, po after 120 mins; assay type: ADME, organism-based; set-up: dose 3-30 mg/kg, route oral; details: read-out: PPB
[8] = biological target: Voltage-gated inwardly rectifying potassium channel KCNH2 (Homo sapiens, UniProt Q12809); experiment: Inhibition of human ERG
Chain of Voltage-gated inwardly rectifying potassium channel KCNH2 (Q12809 whole entry): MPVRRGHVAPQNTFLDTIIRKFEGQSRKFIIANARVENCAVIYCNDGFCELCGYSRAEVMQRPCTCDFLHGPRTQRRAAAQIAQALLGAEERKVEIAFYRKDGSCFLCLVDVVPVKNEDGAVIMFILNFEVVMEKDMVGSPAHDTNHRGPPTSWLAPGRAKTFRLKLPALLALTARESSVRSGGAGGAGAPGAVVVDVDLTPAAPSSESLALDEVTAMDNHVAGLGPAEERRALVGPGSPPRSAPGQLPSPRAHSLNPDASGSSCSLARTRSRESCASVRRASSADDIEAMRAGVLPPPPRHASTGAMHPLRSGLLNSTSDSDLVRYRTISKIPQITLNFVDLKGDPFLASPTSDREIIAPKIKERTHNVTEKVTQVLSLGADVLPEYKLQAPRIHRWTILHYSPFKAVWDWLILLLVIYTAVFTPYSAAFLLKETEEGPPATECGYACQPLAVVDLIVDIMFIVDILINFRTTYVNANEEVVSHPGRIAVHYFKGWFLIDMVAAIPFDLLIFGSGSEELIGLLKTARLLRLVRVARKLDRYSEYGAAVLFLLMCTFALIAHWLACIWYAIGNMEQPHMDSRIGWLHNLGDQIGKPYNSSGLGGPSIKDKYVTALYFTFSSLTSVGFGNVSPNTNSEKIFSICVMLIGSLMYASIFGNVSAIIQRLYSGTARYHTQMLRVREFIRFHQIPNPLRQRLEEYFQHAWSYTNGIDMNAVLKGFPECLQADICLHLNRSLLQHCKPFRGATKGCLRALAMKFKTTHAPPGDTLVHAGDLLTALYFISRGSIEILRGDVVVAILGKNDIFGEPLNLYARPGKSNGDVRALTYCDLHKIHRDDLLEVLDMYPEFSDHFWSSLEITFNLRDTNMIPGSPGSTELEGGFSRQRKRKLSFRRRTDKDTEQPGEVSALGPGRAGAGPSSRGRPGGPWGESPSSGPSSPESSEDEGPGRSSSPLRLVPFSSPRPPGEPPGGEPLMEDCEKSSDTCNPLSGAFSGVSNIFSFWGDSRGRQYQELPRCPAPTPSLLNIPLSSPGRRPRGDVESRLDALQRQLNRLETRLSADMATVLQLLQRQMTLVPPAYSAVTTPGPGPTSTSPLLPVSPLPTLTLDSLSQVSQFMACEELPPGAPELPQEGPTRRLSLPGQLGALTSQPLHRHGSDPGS

[9] = Drug level in mouse plasma at 30 mg/kg, po after 120 mins; assay type: ADME, organism-based; set-up: dose 30 mg/kg, route oral; details: read-out: Drug uptake; how it was run: as §2
Mus musculus [10] = experiment: Antidepressant activity in mouse assessed as decrease in immobility at 30 mg/kg, po after 120 mins by tail suspension test; assay type: functional; details: 2 h
How it was run: (§3)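 Male mice (10–12 per group) dosed orally once, 120 min pretreatment, then suspended by the tail. Immobility recorded automatically for 5 min, scored blind, compared with a vehicle group. One-way ANOVA with post-hoc comparisons, p <0.05 taken as significant.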

Mus musculus [11] = experiment: Antidepressant activity in mouse assessed as decrease in immobility at 100 mg/kg, po after 120 mins by tail suspension test; assay type: functional; details: 2 h; how it was run: as §3
Mus musculus [12] = experiment: Neurotoxicity in mouse assessed as effect on locomotor activity at 3 to 30 mg/kg, po; assay type: toxicity, organism-based; set-up: dose 3-30 mg/kg, route oral; details: in vivo
How it was run: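 Mice pretreated orally with vehicle or compound, returned to the home cage, then placed individually in locomotor cages with infrared photocell beams. Horizontal and vertical activity monitored in 5 min intervals for up to 60 min; the first 5 min were assessed at 10 and 30 mg/kg. One-way ANOVA, p <0.05.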

Mus musculus [13] = experiment: Antidepressant activity in po dosed mouse assessed as decrease in immobility after 120 mins by tail suspension test; assay type: functional, organism-based; how it was run: as §3
[14] = Drug level in mouse whole brain at 3 mg/kg, po after 120 mins; assay type: ADME, organism-based; set-up: dose 3 mg/kg, route oral; details: in vivo, 2 h; how it was run: as §2
Mus musculus [15] = experiment: Antidepressant activity in mouse assessed as decrease in immobility at 10 mg/kg, po after 120 mins by tail suspension test; assay type: functional; details: 2 h; how it was run: as §3
[16] = Drug level in mouse whole brain at 10 mg/kg, po after 120 mins; assay type: ADME, organism-based; set-up: dose 10 mg/kg, route oral; details: in vivo, 2 h; how it was run: as §2
[17] = Drug level in mouse plasma at 10 mg/kg, po after 120 mins; assay type: ADME, organism-based; set-up: dose 10 mg/kg, route oral; details: read-out: Drug uptake; how it was run: as §2
[18] = Ratio of drug level in whole brain to plasma of mouse at 30 mg/kg, po after 120 mins; assay type: ADME, organism-based; set-up: dose 30 mg/kg, route oral; details: read-out: BPR
How it was run: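 Male mice were dosed orally once with the HCl salt at 3, 10 and 30 mg/kg, with a 120 min pretreatment before the 5 min tail suspension test. There were 10–12 mice per group. Afterwards, whole brain (ng/g) and plasma (ng/mL) samples were taken from the tested animals to give the brain-to-plasma ratio.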

Chain of Sodium-dependent dopamine transporter (Q01959 whole entry): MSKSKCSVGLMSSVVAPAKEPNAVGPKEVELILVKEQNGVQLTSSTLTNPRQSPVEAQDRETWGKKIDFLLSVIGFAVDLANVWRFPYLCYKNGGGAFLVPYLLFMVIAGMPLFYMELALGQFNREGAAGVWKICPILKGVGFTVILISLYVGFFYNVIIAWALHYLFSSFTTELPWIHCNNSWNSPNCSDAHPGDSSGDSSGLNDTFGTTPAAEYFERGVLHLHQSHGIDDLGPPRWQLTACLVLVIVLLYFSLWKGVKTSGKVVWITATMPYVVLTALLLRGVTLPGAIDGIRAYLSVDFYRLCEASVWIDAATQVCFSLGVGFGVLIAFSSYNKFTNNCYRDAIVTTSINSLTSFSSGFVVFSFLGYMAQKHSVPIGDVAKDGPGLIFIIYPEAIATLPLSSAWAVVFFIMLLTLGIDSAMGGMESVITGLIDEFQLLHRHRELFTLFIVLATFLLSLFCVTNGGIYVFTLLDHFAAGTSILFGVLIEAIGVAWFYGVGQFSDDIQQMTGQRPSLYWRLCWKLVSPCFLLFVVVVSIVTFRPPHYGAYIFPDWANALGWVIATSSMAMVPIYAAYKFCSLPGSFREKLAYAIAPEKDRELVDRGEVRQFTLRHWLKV
Chain of Sodium-dependent noradrenaline transporter (P23975 whole entry): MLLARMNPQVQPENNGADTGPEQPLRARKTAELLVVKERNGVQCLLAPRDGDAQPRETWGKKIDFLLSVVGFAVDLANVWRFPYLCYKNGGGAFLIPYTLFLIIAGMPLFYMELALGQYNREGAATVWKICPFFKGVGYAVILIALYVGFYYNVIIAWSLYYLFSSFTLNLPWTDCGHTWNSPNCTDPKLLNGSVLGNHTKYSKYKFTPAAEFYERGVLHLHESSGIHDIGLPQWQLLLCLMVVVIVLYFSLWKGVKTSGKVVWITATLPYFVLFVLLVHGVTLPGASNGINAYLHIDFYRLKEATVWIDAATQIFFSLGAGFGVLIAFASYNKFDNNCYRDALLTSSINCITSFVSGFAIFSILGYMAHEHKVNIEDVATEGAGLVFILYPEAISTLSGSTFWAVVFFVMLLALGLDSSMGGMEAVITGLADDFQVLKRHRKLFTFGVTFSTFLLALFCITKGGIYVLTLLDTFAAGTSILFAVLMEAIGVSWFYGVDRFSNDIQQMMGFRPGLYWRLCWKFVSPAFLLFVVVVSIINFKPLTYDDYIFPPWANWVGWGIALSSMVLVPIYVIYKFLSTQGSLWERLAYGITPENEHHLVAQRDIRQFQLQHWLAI

Row | SMILES | IC50 [1] [nM] | IC50 [2] [nM] | IC50 (Cytochrome P450 2D6) [nM] | IC50 (Cytochrome P450 3A4) [nM] | IC50 (Cytochrome P450 2C9) [nM] | IC50 (Cytochrome P450 2C19) [nM] | half-life [3] [h] | half-life [4] [h] | other results
1 | N[C@H]1Cc2ccccc2[C@@H](c2ccc(Cl)c(Cl)c2)C1 | 174 | 175 |  |  |  |  |  |  | 
2 | CNC[C@H]1Cc2ccccc2[C@@H](c2ccc(Cl)c(Cl)c2)C1 | 372 | 484 |  |  |  |  |  |  | 
3 | CNC[C@@H]1Cc2ccccc2[C@@H](c2ccc(Cl)c(Cl)c2)C1 | 126 | 103 | 917 | > 25000 | > 25000 | 2170 | > 5 | 1.55 | 
4 | CN[C@H]1Cc2ccccc2[C@@H](c2ccc(Cl)c(Cl)c2)C1 |  |  | 2780 | 17100 | > 25000 | 10100 | > 5 | > 5 | concentration at 2 h [5]: 96 ng/mL; fCmax (Brain): 440 nM; Drug uptake [6]: 13571 ng; fraction unbound at 2 h [7]: 0.01; IC50 [8]: 1600 nM; concentration at 2 h [9]: 344 ng/mL; inhibition in vivo at 30 mg/kg (Mus musculus [10]): 50%; inhibition in vivo at 100 mg/kg (Mus musculus [11]): 30%; Activity (Mus musculus [12]): Non-toxic; inhibition (Mus musculus [13]): Dose-dependent effect; Drug uptake [14]: 2830 ng; inhibition in vivo at 10 mg/kg (Mus musculus [15]): 21%; Drug uptake [16]: 6021 ng; concentration at 2 h [17]: 164 ng/mL
5 | CN(C)[C@@H]1Cc2ccccc2[C@H](c2ccc(Cl)c(Cl)c2)C1 | 164 | 273 |  |  |  |  |  |  | 
6 | NCC[C@H]1Cc2ccccc2[C@@H](c2ccc(Cl)c(Cl)c2)C1 |  | 50 | 13800 | > 25000 | > 25000 | 1640 | > 5 | > 5 | IC50 [8]: 1510 nM
7 | N[C@@H]1Cc2ccccc2[C@@H](c2ccc(Cl)c(Cl)c2)C1 | 731 | 408 |  |  |  |  |  |  | 
8 | CN[C@@H]1CCc2ccccc2[C@@H]1c1ccc(Cl)c(Cl)c1 | 112 | 559 | 33 |  | 7600 |  | 0.917 | 0.917 | 
9 | CNC[C@@H]1Cc2ccccc2[C@H](c2ccc(Cl)c(Cl)c2)C1 | 210 | 111 | 154 | > 25000 | > 25000 | 6020 | > 5 | > 5 | IC50 [8]: 2000 nM
10 | N[C@@H]1Cc2ccccc2[C@H](c2ccc(Cl)c(Cl)c2)C1 | 855 | 894 |  |  |  |  |  |  | 
11 | CN(C)C[C@H]1Cc2ccccc2[C@H](c2ccc(Cl)c(Cl)c2)C1 (mixture of isomers) | 309 | 339 |  |  |  |  |  |  | 
12 | CN[C@H]1CCc2ccccc2[C@@H]1c1ccc(Cl)c(Cl)c1 | 766 | 91 | 8 |  | > 10000 |  | 1.77 | 1.68 | 
13 | CN[C@H]1CCc2ccccc2[C@H]1c1ccc(Cl)c(Cl)c1 | 7260 | 1620 | 495 |  | > 10000 |  | 0.917 | 0.1 | 
14 | CN[C@H]1CC[C@@H](c2ccc(Cl)c(Cl)c2)c2ccccc21 [SERTRALINE] |  |  | 1400 |  | > 10000 | 310 | > 2 |  | 
15 | CNCCCN1c2ccccc2CCc2ccccc21 [DESIPRAMINE] |  |  |  |  |  |  |  |  | Kp at 2 h [18]: 40
16 | CN(C)[C@@H]1Cc2ccccc2[C@@H](c2ccc(Cl)c(Cl)c2)C1 | 174 | 176 |  |  |  |  |  |  | 
17 | CN(C)[C@H]1Cc2ccccc2[C@@H](c2ccc(Cl)c(Cl)c2)C1 | 98 | 319 |  |  |  |  |  |  | 
18 | CN[C@H]1Cc2ccccc2[C@H](c2ccc(Cl)c(Cl)c2)C1 |  |  | 67 | > 25000 | > 25000 | > 25000 | > 5 | > 5 | 
19 | CN[C@@H]1Cc2ccccc2[C@H](c2ccc(Cl)c(Cl)c2)C1 |  | 281 | 20 | > 25000 | > 25000 | > 25000 | > 5 | > 5 | IC50 [8]: 5270 nM
20 | NCC[C@@H]1Cc2ccccc2[C@H](c2ccc(Cl)c(Cl)c2)C1 |  | 32 | 265 | > 25000 | > 25000 | 3760 | > 5 | > 5 | IC50 [8]: 13100 nM
21 | CN(C)C[C@@H]1Cc2ccccc2[C@H](c2ccc(Cl)c(Cl)c2)C1 (racemic) | 565 | 332 |  |  |  |  |  |  | 
22 | CN[C@@H]1CCc2ccccc2[C@H]1c1ccc(Cl)c(Cl)c1 | 1640 | 212 | 57 |  | > 10000 |  | 1.58 | 0.333 | 
23 | CN[C@@H]1Cc2ccccc2[C@@H](c2ccc(Cl)c(Cl)c2)C1 |  | 62 | 1160 | > 25000 | > 25000 | 5260 | > 5 | 2 | IC50 [8]: 2320 nM
24 | CNC[C@H]1Cc2ccccc2[C@H](c2ccc(Cl)c(Cl)c2)C1 |  |  | 41 | 20100 | > 25000 | 7690 | > 5 | > 5 | IC50 [8]: 1610 nM

From ChEMBL document CHEMBL1641414, “Synthesis and pharmacological evaluation of 4-(3,4-dichlorophenyl)-N-methyl-1,2,3,4-tetrahydronaphthalenyl amines as triple reuptake inhibitors” (Bioorg Med Chem, 2011)
